# From ChEMBL document CHEMBL1146085, “Nanomolar inhibitors of the peptidyl prolyl cis/trans isomerase Pin1 from combinatorial peptide libraries” (J Med Chem, 2006)
# Where a SMILES comes first, the peptide text is derived from it. [ ]: non-standard residue; d: D form. The star is where a group is joined. dalloThr(PO3H2) = C[C@@H](OP(=O)(O)O)[C@@H](N)C(=O)O; alloThr(PO3H2) = C[C@H](OP(=O)(O)O)[C@H](N)C(=O)O; Biotin = O=C1N[C@H]2[C@H](CS[C@H]2CCCCC(=O)*)N1; Phe(4-tBu) = CC(C)(C)c1ccc(C[C@H](N)C(=O)O)cc1; Bip = N[C@@H](Cc1ccc(-c2ccccc2)cc1)C(=O)O; pT = C[C@@H](OP(=O)(O)O)[C@H](N)C(=O)O; 2Nal = N[C@@H](Cc1ccc2ccccc2c1)C(=O)O; Bta = N[C@@H](Cc1csc2ccccc12)C(=O)O; Tic = O=C(O)[C@@H]1Cc2ccccc2CN1; 2Thi = N[C@@H](Cc1cccs1)C(=O)O; Cha = N[C@@H](CC1CCCCC1)C(=O)O; Tle = CC(C)(C)[C@H](N)C(=O)O; Pip = O=C(O)[C@@H]1CCCCN1; NMeA = CN[C@@H](C)C(=O)O
# Assays:
# [1] = biological target: T1, Peptidyl-prolyl cis-trans isomerase NIMA-interacting 1 (Homo sapiens, UniProt Q13526); assay: Inhibition of human Pin1 PPIase Activity by protease free PPIase assay
# Outline: (§1)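 Protease-free PPIase assay using Abz-Ala-Glu-Pro-Phe-NH-Np as substrate in 35 mM HEPES, pH 7.8, at 10 °C. Ki derived from concentration-dependent measurement of remaining Pin1 activity.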
# HeLa [2] = assay: Stability in HeLa cells after 5 hrs incubation; assay type: ADME, cell-based; settings: human
# Outline: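 Peptide incubated 5 h in whole HeLa cell lysate without phosphatase or protease inhibitors. Biotin-conjugated species pulled down on streptavidin Sepharose and analysed by mass spectrometry. Separately, 5 µM peptide analysed by capillary electrophoresis in 50 mM sodium phosphate, pH 7.0, detected at 220 nm, against a reference sample in buffer alone.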
# [3] = biological target: T1, Peptidyl-prolyl cis-trans isomerase NIMA-interacting 1; assay: Residual PPIase activity of human GST-Pin1
# [4] = test system: Peptidyl-prolyl cis-trans isomerase NIMA-interacting 1 (Homo sapiens), Q13526 [K63A]; assay: Residual PPIase activity of human GST-Pin1 K63A
# [5] = test system: Peptidyl-prolyl cis-trans isomerase NIMA-interacting 1 (Homo sapiens), Q13526 [S67E]; assay: Residual PPIase activity of human GST-Pin1 S67E
# [6] = biological target: T1, Peptidyl-prolyl cis-trans isomerase NIMA-interacting 1; assay: Residual PPIase activity of human GST-Pin1 R68
# [7] = biological target: T1, Peptidyl-prolyl cis-trans isomerase NIMA-interacting 1; assay: Residual PPIase activity of human GST-Pin1 69A
# [8] = test system: Peptidyl-prolyl cis-trans isomerase NIMA-interacting 1 (Homo sapiens), Q13526 [C113A]; assay: Residual PPIase activity of human GST-Pin1 C113A
# [9] = test system: Peptidyl-prolyl cis-trans isomerase NIMA-interacting 1 (Homo sapiens), Q13526 [S16E]; assay: Residual PPIase activity of human GST-Pin1 S16E by protease free PPIase assay; outline: as §1
# [10] = test system: Peptidyl-prolyl cis-trans isomerase NIMA-interacting 1 (Homo sapiens), Q13526 [H59A]; assay: Residual PPIase activity of human GST-Pin1 H59A
# [11] = test system: Peptidyl-prolyl cis-trans isomerase NIMA-interacting 1 (Homo sapiens), Q13526 [S154F]; assay: Residual PPIase activity of human GST-Pin1 S154F
# [12] = biological target: Peptidyl-prolyl cis-trans isomerase NIMA-interacting 4 (Homo sapiens) (UniProt Q9Y237); assay: Inhibition of Par14 at 500 uM
# [13] = biological target: Peptidyl-prolyl cis-trans isomerase FKBP1A (Homo sapiens) (UniProt P62942); assay: Inhibition of FKBP12 at 500 uM
# [14] = biological target: Peptidyl-prolyl cis-trans isomerase A (Homo sapiens) (UniProt P62937); assay: Inhibition of Cyp18 at 500 uM
# [15] = biological target: Mitogen-activated protein kinase 1 (Homo sapiens) (UniProt P28482); assay: Inhibition of ERK2 at 500 uM
# [16] = biological target: cAMP-dependent protein kinase (PKA) (Homo sapiens) (UniProt P22694+P17612+P22612); assay: Inhibition of PKA at 500 uM; assay type: protein assay
# [17] = biological target: Protein kinase C (PKC) (Homo sapiens) (UniProt O94806+P41743+P17252+P05129+Q05655+P05771+Q05513+Q02156+P24723+Q15139+Q04759); assay: Inhibition of PKC at 500 uM; assay type: protein assay
# [18] = Inhibition of PP2A at 500 uM
# [19] = biological target: Serine/threonine protein phosphatase PP2B-alpha catalytic subunit (Homo sapiens) (UniProt P16298); assay: Inhibition of PP2B at 500 uM
# [20] = Inhibition of PP1 at 500 uM
# HeLa [21] = assay: Cell cycle arrest in HeLa cells by accumulation at G2/M phase; assay type: functional, cell-based; settings: Homo sapiens
# Outline: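 HeLa cells loaded with inhibitor or its nonphosphorylated derivative by electroporation at varying concentrations, then cultured 3 days at 37 °C. DNA content measured by flow cytometry to give cell cycle phase fractions. Intracellular inhibitor level measured after cell lysis and centrifugation by reverse-phase HPLC of the supernatant against a standard curve.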
# Chain of Mitogen-activated protein kinase 1 (Homo sapiens) (P28482 whole entry): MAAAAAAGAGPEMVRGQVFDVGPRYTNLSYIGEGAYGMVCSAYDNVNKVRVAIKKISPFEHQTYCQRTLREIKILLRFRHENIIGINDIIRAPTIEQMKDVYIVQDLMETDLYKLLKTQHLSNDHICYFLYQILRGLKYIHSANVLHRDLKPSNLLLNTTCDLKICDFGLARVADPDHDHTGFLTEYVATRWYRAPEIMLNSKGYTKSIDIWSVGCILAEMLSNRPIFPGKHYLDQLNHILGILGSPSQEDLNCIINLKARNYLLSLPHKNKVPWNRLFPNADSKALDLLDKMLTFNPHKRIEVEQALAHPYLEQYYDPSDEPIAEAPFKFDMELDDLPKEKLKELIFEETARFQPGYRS
# Chain of Peptidyl-prolyl cis-trans isomerase FKBP1A (Homo sapiens) (P62942 whole entry): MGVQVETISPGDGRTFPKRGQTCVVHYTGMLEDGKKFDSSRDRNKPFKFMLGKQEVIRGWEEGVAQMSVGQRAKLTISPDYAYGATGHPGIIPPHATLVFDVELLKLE
# Chain of Peptidyl-prolyl cis-trans isomerase A (Homo sapiens) (P62937 whole entry, looked up): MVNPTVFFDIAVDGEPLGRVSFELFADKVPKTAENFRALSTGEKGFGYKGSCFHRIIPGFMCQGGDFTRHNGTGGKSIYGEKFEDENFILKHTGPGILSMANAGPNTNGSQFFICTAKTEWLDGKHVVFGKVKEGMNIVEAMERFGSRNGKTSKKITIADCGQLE
# Chain of Peptidyl-prolyl cis-trans isomerase NIMA-interacting 4 (Homo sapiens) (Q9Y237 whole entry): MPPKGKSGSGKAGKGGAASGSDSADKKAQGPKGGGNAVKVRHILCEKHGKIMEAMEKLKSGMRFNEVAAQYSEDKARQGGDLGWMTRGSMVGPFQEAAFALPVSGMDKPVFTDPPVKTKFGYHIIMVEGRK
smiles,measurement,setting,value
CC(=O)N[C@@H](CCCCNC(=O)CCCC[C@@H]1SC[C@@H]2NC(=O)N[C@@H]21)C(=O)N[C@@H](C)C(=O)N[C@@H](C)C(=O)N[C@@H](Cc1csc2ccccc12)C(=O)N[C@H](C(=O)N1CCC[C@H]1C(=O)N[C@@H](Cc1ccc2ccccc2c1)C(=O)N[C@@H](CCC(N)=O)C(N)=O)[C@H](C)OP(=O)(O)O (Ac-K(Biotin)AA[Bta][alloThr(PO3H2)]P[2Nal]Q-NH2),IC50,[1],20 µM
CC(=O)N[C@@H](CCCCNC(=O)CCCC[C@@H]1SC[C@@H]2NC(=O)N[C@@H]21)C(=O)N[C@@H](C)C(=O)N[C@@H](C)C(=O)N[C@@H](Cc1cccs1)C(=O)N[C@H](C(=O)N(C)[C@@H](C)C(=O)N[C@@H](Cc1ccc2ccccc2c1)C(=O)N[C@@H](CCC(N)=O)C(N)=O)[C@H](C)OP(=O)(O)O (Ac-K(Biotin)AA[2Thi][alloThr(PO3H2)][NMeA][2Nal]Q-NH2),IC50,[1],15 µM
CC(=O)N[C@@H](CCCCNC(=O)CCCC[C@@H]1SC[C@@H]2NC(=O)N[C@@H]21)C(=O)N[C@@H](C)C(=O)N[C@@H](C)C(=O)N[C@@H](Cc1ccc(C(C)(C)C)cc1)C(=O)N[C@H](C(=O)N1Cc2ccccc2C[C@H]1C(=O)N[C@@H](Cc1csc2ccccc12)C(=O)N[C@@H](CCC(N)=O)C(N)=O)[C@H](C)OP(=O)(O)O (Ac-K(Biotin)AA[Phe(4-tBu)][alloThr(PO3H2)][Tic][Bta]Q-NH2),IC50,[1],8 µM
CC(=O)N[C@@H](CCCCNC(=O)CCCC[C@@H]1SC[C@@H]2NC(=O)N[C@@H]21)C(=O)N[C@@H](C)C(=O)N[C@@H](C)C(=O)N[C@@H](Cc1ccc(-c2ccccc2)cc1)C(=O)N[C@H](C(=O)N1CCC[C@H]1C(=O)N[C@@H](Cc1ccc2ccccc2c1)C(=O)N[C@@H](CCC(N)=O)C(N)=O)[C@H](C)OP(=O)(O)O (Ac-K(Biotin)AA[Bip][alloThr(PO3H2)]P[2Nal]Q-NH2),IC50,[1],18 µM
same,Ki,[1],0.0048 µM
CC(=O)N[C@@H](CCCCNC(=O)CCCC[C@@H]1SC[C@@H]2NC(=O)N[C@@H]21)C(=O)N[C@@H](C)C(=O)N[C@@H](C)C(=O)N[C@@H](Cc1csc2ccccc12)C(=O)N[C@H](C(=O)N1CCC[C@H]1C(=O)N[C@@H](CC1CCCCC1)C(=O)N[C@@H](CCC(N)=O)C(N)=O)[C@@H](C)OP(=O)(O)O (Ac-K(Biotin)AA[Bta][pT]P[Cha]Q-NH2),IC50,[1],> 50 µM
CC(=O)N[C@@H](CCCCNC(=O)CCCC[C@@H]1SC[C@@H]2NC(=O)N[C@@H]21)C(=O)N[C@@H](C)C(=O)N[C@@H](C)C(=O)N[C@@H](Cc1ccc2ccccc2c1)C(=O)N[C@H](C(=O)N1CCC[C@H]1C(=O)N[C@H](C(=O)N[C@@H](CCC(N)=O)C(N)=O)C(C)(C)C)[C@H](C)OP(=O)(O)O (Ac-K(Biotin)AA[2Nal][alloThr(PO3H2)]P[Tle]Q-NH2),IC50,[1],> 50 µM
CC(=O)N[C@@H](Cc1ccccc1)C(=O)N[C@@H](C(=O)N1CCCC[C@H]1C(=O)N[C@@H](Cc1ccc2ccccc2c1)C(=O)N[C@@H](CCC(N)=O)C(N)=O)[C@H](C)OP(=O)(O)O,Activity,HeLa [2],Stable
CC(=O)N[C@@H](CCCCNC(=O)CCCC[C@@H]1SC[C@@H]2NC(=O)N[C@@H]21)C(=O)N[C@@H](C)C(=O)N[C@@H](C)C(=O)N[C@@H](Cc1csc2ccccc12)C(=O)N[C@H](C(=O)N1CCCC[C@H]1C(=O)N[C@@H](Cc1ccc2ccccc2c1)C(=O)N[C@@H](CCC(N)=O)C(N)=O)[C@H](C)OP(=O)(O)O (Ac-K(Biotin)AA[Bta][alloThr(PO3H2)][Pip][2Nal]Q-NH2),IC50,[1],0.21 µM
same,Ki,[1],0.183 µM
same,Activity,[3],100%
same,Activity,[4],0.2%
same,Activity,[5],0.3%
same,Activity,[6],0.4%
same,Activity,[7],0.4%
same,Activity,[8],6%
same,Activity,[9],100%
same,Activity,[10],5.7%
same,Activity,[11],35%
CC(=O)N[C@@H](Cc1ccccc1)C(=O)N[C@@H](C(=O)N1CCCC[C@@H]1C(=O)N[C@@H](Cc1ccc2ccccc2c1)C(=O)N[C@@H](CCC(N)=O)C(N)=O)[C@H](C)OP(=O)(O)O,inhibition,[12],< 10%
same,inhibition,[13],< 10%
same,inhibition,[14],< 10%
same,inhibition,[15],< 10%
same,inhibition,[16],< 10%
same,inhibition,[17],< 10%
same,inhibition,[18],< 10%
same,inhibition,[19],< 10%
same,inhibition,[20],< 10%
same,Activity,HeLa [21],Dose-dependent effect
CC(=O)N[C@@H](CCCCNC(=O)CCCC[C@@H]1SC[C@@H]2NC(=O)N[C@@H]21)C(=O)N[C@@H](C)C(=O)N[C@@H](C)C(=O)N[C@@H](Cc1ccc2ccccc2c1)C(=O)N[C@H](C(=O)N1CCC[C@H]1C(=O)N[C@@H](CC1CCCCC1)C(=O)N[C@@H](CCC(N)=O)C(N)=O)[C@H](C)OP(=O)(O)O (Ac-K(Biotin)AA[2Nal][alloThr(PO3H2)]P[Cha]Q-NH2),IC50,[1],> 50 µM
CC(=O)N[C@@H](Cc1csc2ccccc12)C(=O)N[C@H](C(=O)N1CCCC[C@@H]1C(=O)N[C@@H](Cc1ccc2ccccc2c1)C(=O)N[C@@H](CCC(N)=O)C(N)=O)[C@@H](C)OP(=O)(O)O,Ki,[1],0.258 µM
CC(=O)N[C@@H](CCCCNC(=O)CCCC[C@@H]1SC[C@@H]2NC(=O)N[C@@H]21)C(=O)N[C@@H](C)C(=O)N[C@@H](C)C(=O)N[C@@H](Cc1ccc(-c2ccccc2)cc1)C(=O)N[C@H](C(=O)N1CCC[C@H]1C(=O)N[C@@H](Cc1csc2ccccc12)C(=O)N[C@@H](CCC(N)=O)C(N)=O)[C@H](C)OP(=O)(O)O (Ac-K(Biotin)AA[Bip][alloThr(PO3H2)]P[Bta]Q-NH2),IC50,[1],15 µM
CC(=O)N[C@@H](CCCCNC(=O)CCCC[C@@H]1SC[C@@H]2NC(=O)N[C@@H]21)C(=O)N[C@@H](C)C(=O)N[C@@H](C)C(=O)N[C@@H](Cc1ccccc1)C(=O)N[C@H](C(=O)N(C)[C@@H](C)C(=O)N[C@@H](Cc1csc2ccccc12)C(=O)N[C@@H](CCC(N)=O)C(N)=O)[C@H](C)OP(=O)(O)O (Ac-K(Biotin)AAF[alloThr(PO3H2)][NMeA][Bta]Q-NH2),IC50,[1],20 µM
CC(=O)N[C@@H](Cc1ccccc1)C(=O)N[C@H](C(=O)N1CCCC[C@@H]1C(=O)N[C@@H](Cc1ccc2ccccc2c1)C(=O)N[C@@H](CCC(N)=O)C(N)=O)[C@H](C)OP(=O)(O)O,Ki,[1],0.547 µM
CC(=O)N[C@@H](CCCCNC(=O)CCCC[C@@H]1SC[C@@H]2NC(=O)N[C@@H]21)C(=O)N[C@@H](C)C(=O)N[C@@H](C)C(=O)N[C@@H](CC1CCCCC1)C(=O)N[C@H](C(=O)N1Cc2ccccc2C[C@H]1C(=O)N[C@@H](Cc1ccc2ccccc2c1)C(=O)N[C@@H](CCC(N)=O)C(N)=O)[C@H](C)OP(=O)(O)O (Ac-K(Biotin)AA[Cha][alloThr(PO3H2)][Tic][2Nal]Q-NH2),IC50,[1],25 µM
CC(=O)N[C@@H](CCCCNC(=O)CCCC[C@@H]1SC[C@@H]2NC(=O)N[C@@H]21)C(=O)N[C@@H](C)C(=O)N[C@@H](C)C(=O)N[C@@H](Cc1csc2ccccc12)C(=O)N[C@@H](C(=O)N1CCCC[C@H]1C(=O)N[C@@H](Cc1ccc2ccccc2c1)C(=O)N[C@@H](CCC(N)=O)C(N)=O)[C@@H](C)OP(=O)(O)O (Ac-K(Biotin)AA[Bta][dalloThr(PO3H2)][Pip][2Nal]Q-NH2),Ki,[1],0.0012 µM
same,inhibition,[12],< 10%
same,inhibition,[13],< 10%
same,inhibition,[14],< 10%
same,inhibition,[15],< 10%
same,inhibition,[16],< 10%
same,inhibition,[17],< 10%
same,inhibition,[18],< 10%
same,inhibition,[19],< 10%
same,inhibition,[20],< 10%
CC(=O)N[C@@H](CCCCNC(=O)CCCC[C@@H]1SC[C@@H]2NC(=O)N[C@@H]21)C(=O)N[C@@H](C)C(=O)N[C@@H](C)C(=O)N[C@@H](CC1CCCCC1)C(=O)N[C@H](C(=O)N(C)[C@@H](C)C(=O)N[C@@H](Cc1ccc2ccccc2c1)C(=O)N[C@@H](CCC(N)=O)C(N)=O)[C@H](C)OP(=O)(O)O (Ac-K(Biotin)AA[Cha][alloThr(PO3H2)][NMeA][2Nal]Q-NH2),IC50,[1],7 µM
